Test results taken from article PMC3390648 (The Journal of Biological Chemistry, 2012).
Ends that are not written are not given here.

Tests used:
yeast primase [1] = experiment: Binding of pol1 C-terminal peptide to yeast primase; settings: qualitative statement of abstract; method not given
human primase = target: T1, human primase (Homo sapiens, UniProt P49642+P49643); experiment: Fluorescence polarization; assay type: binding; settings: 25 °C, 25 mM HEPES, pH 7.2, 250 mM KCl, 1 mM TCEP, 30 nM fluorescein-labeled peptide, mean of three independent experiments
T1 sequence (P49643 1-462): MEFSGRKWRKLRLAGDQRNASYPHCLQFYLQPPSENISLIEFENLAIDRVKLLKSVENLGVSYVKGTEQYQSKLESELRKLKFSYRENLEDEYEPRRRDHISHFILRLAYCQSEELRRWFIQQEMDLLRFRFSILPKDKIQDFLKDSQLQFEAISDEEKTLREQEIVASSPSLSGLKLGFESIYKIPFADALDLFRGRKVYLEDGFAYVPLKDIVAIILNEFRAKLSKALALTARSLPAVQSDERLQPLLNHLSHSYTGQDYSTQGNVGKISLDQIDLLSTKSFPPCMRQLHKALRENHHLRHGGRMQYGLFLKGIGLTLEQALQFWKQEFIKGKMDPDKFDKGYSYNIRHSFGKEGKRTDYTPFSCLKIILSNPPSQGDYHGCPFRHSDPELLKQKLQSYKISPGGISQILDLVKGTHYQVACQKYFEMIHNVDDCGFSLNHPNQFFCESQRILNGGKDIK
T1 sequence (P49642 1-420 K72A/M73A partner): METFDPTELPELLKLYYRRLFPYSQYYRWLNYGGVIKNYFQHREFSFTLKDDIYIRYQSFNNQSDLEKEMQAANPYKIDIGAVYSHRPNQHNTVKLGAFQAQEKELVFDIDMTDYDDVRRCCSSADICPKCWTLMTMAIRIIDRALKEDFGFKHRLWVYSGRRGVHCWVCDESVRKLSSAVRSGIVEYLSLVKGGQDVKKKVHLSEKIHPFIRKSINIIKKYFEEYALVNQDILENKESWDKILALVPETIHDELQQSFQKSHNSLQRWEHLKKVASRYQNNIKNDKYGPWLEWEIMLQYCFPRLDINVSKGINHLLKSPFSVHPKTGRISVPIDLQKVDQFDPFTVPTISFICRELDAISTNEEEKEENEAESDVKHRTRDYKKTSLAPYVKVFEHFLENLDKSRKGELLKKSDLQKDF
Summary of the method: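 Peptide was human pol α 1445–1462 (wild type or point mutant), synthesized with an N-terminal fluorescein. Human primase was His-Prim1(1–420; K72A/M73A) with Prim2(1–462), made in E. coli and purified by Co-NTA, heparin, TEV cleavage and gel filtration. Serial protein dilutions were read at λex 485/λem 520 nm, 200 flashes per well. Gain was set against fluorescein (35 mP). Curves were fitted by Monte Carlo fitting.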

yeast primase [2] = experiment: GST pulldown with yeast primase; assay type: binding; settings: mutation to alanine of Phe1463
Summary of the method: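 GST-Pol1 1453–1468, wild type or single alanine mutants, was expressed in E. coli BL21(DE3). An excess was bound to glutathione-Sepharose and washed in 25 mM HEPES pH 7.0, 250 mM KCl, 1% BSA, 0.1% NP-40, 1 mM TCEP. Beads were incubated with 20 μM yeast primase (Pri1(1–409)/Pri2(49–513)) for 2 h at 4 °C, then washed, ending with a BSA-free wash. Bound protein was read by SDS-PAGE with Coomassie staining.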

Pol12 = experiment: Immunoprecipitation and immunoblotting, Pol12; assay type: cell-based, Saccharomyces cerevisiae; settings: diploid yeast, anti-HA beads, native cell extracts, immunoblotting
Pri1-Pri2 primase = experiment: Analytical gel filtration, assembly with primase; assay type: binding, yeast; settings: Superdex 200 10/300 GL, 14 μM complex, 25 mM HEPES, pH 7.2, 250 mM KCl, 5% glycerol, 0.5 mM TCEP; equimolar, 4 °C, 30 min
Summary of the method: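 Yeast primase Pri1(1–409)/His-Pri2(49–513) or the ΔCTD form Pri2(49–335), and Pol1 CTD(1263–1468)/His-Pol12(246–705), were expressed in E. coli Rosetta2(DE3). They were purified by Co-NTA, heparin, TEV tag cleavage and gel filtration. Equimolar partners were mixed for 30 min at 4 °C, and 100 μl was injected at 0.5 ml/min. Fractions were read by SDS-PAGE with Coomassie staining.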

In the case of GRRYVDMTSIFDFMLN [pol1 peptide], the binding to primase (yeast primase [1]) is reported as “binds primase with high affinity”.

In the case of “F1455A (GYSEVNLSKLAAGCAVKS; also: fluorescein label, position not given here)”, the level of binding (human primase) is reported as “did not display a measurable level of binding”.

“F1463A (GRRYVDMTSIADFMLN; also: GST fusion, N-terminal)” was tested, and the “interaction with primase (abstract summary, in vitro)” value (yeast primase [2]) was “abrogates the interaction with the primase”.

B1: Pol1: wild-type catalytic subunit of yeast pol α (protein)
chain: MSSKSEKLEKLRKLQAARNGTSIDDYEGDESDGDRIYDEIDEKEYRARKRQELLHDDFVVDDDGVGYVDRGVEEDWREVDNSSSDEDTGNLASKDSKRKKNIKREKDHQITDMLRTQHSKSTLLAHAKKSQKKSIPIDNFDDILGEFESGEVEKPNILLPSKLRENLNSSPTSEFKSSIKRVNGNDESSHDAGISKKVKIDPDSSTDKYLEIESSPLKLQSRKLRYANDVQDLLDDVENSPVVATKRQNVLQDTLLANPPSAQSLADEEDDEDSDEDIILKRRTMRSVTTTRRVNIDSRSNPSTSPFVTAPGTPIGIKGLTPSKSLQSNTDVATLAVNVKKEDVVDPETDTFQMFWLDYCEVNNTLILFGKVKLKDDNCVSAMVQINGLCRELFFLPREGKTPTDIHEEIIPLLMDKYGLDNIRAKPQKMKYSFELPDIPSESDYLKVLLPYQTPKSSRDTIPSDLSSDTFYHVFGGNSNIFESFVIQNRIMGPCWLDIKGADFNSIRNASHCAVEVSVDKPQNITPTTTKTMPNLRCLSLSIQTLMNPKENKQEIVSITLSAYRNISLDSPIPENIKPDDLCTLVRPPQSTSFPLGLAALAKQKLPGRVRLFNNEKAMLSCFCAMLKVEDPDVIIGHRLQNVYLDVLAHRMHDLNIPTFSSIGRRLRRTWPEKFGRGNSNMNHFFISDICSGRLICDIANEMGQSLTPKCQSWDLSEMYQVTCEKEHKPLDIDYQNPQYQNDVNSMTMALQENITNCMISAEVSYRIQLLTLTKQLTNLAGNAWAQTLGGTRAGRNEYILLHEFSRNGFIVPDKEGNRSRAQKQRQNEENADAPVNSKKAKYQGGLVFEPEKGLHKNYVLVMDFNSLYPSIIQEFNICFTTVDRNKEDIDELPSVPPSEVDQGVLPRLLANLVDRRREVKKVMKTETDPHKRVQCDIRQQALKLTANSMYGCLGYVNSRFYAKPLAMLVTNKGREILMNTRQLAESMNLLVVYGDTDSVMIDTGCDNYADAIKIGLGFKRLVNERYRLLEIDIDNVFKKLLLHAKKKYAALTVNLDKNGNGTTVLEVKGLDMKRREFCPLSRDVSIHVLNTILSDKDPEEALQEVYDYLEDIRIKVETNNIRIDKYKINMKLSKDPKAYPGGKNMPAVQVALRMRKAGRVVKAGSVITFVITKQDEIDNAADTPALSVAERAHALNEVMIKSNNLIPDPQYYLEKQIFAPVERLLERIDSFNVVRLSEALGLDSKKYFRREGGNNNGEDINNLQPLETTITDVERFKDTVTLELSCPSCDKRFPFGGIVSSNYYRVSYNGLQCKHCEQLFTPLQLTSQIEHSIRAHISLYYAGWLQCDDSTCGIVTRQVSVFGKRCLNDGCTGVMRYKYSDKQLYNQLLYFDSLFDCEKNKKQELKPIYLPDDLDYPKEQLTESSIKALTEQNRELMETGRSVVQKYLNDCGRRYVDMTSIFDFMLN
modifications: left off: 6HA, end not stated, kept
For B1, the “association with Pol12” value (Pol12) was “all associated equally well with Pol12”.

B2: CTD-Pol12: yeast Pol1 (1263–1468) with His-tagged Pol12 (246–705) (protein)
chain 1: NLQPLETTITDVERFKDTVTLELSCPSCDKRFPFGGIVSSNYYRVSYNGLQCKHCEQLFTPLQLTSQIEHSIRAHISLYYAGWLQCDDSTCGIVTRQVSVFGKRCLNDGCTGVMRYKYSDKQLYNQLLYFDSLFDCEKNKKQELKPIYLPDDLDYPKEQLTESSIKALTEQNRELMETGRSVVQKYLNDCGRRYVDMTSIFDFMLN
chain 2: KFRTMRQNLQEASDVLDDQIESFTKIIQNHYKLSPNDFADPTIQSQSEIYAVGRIVPDSPTYDKFLNPESLSLETSRMGGVGRRVRLDLSQVNELSFFLGQIVAFKGKNANGDYFTVNSILPLPYPNSPVSTSQELQEFQANLEGSSLKVIVTCGPYFANDNFSLELLQEFIDSINNEVKPHVLIMFGPFIDITHPLIASGKLPNFPQFKTQPKTLDELFLKLFTPILKTISPHIQTVLIPSTKDAISNHAAYPQASLIRKALQLPKRNFKCMANPSSFQINEIYFGCSNVDTFKDLKEVIKGGTTSSRYRLDRVSEHILQQRRYYPIFPGSIRTRIKPKDVSTKKETNDMESKEEKVYEHISGADLDVSYLGLTEFVGGFSPDIMIIPSELQHFARVVQNVVVINPGRFIRATGNRGSYAQITVQCPDLEDGKLTLVEGEEPVYLHNVWKRARVDLIAS
modifications: left off: His tag, end not stated, cleaved
For B2, the “complex formation with primase” value (Pri1-Pri2 primase) was “eluted as a single peak”.
